Consider 9 compounds from ChEMBL document CHEMBL4024721, “C-2 (E)-4-(Styryl)aniline substituted diphenylpyrimidine derivatives (Sty-DPPYs) as specific kinase inhibitors targeting clinical resistance related EGFRT790M mutant” (Bioorg Med Chem, 2017).

Molecules are shown by their SMILES.

For one experiment, the system named is HCC827. Description: Antiproliferative activity against human HCC827 cells harboring EGFR del E746 to A750 mutant assessed as decrease in cell viability after 72 hrs by MTT assay. The class given is functional, cell-based. Conditions: HCC827, 72 h.
Experiment [1] concerns the target Epidermal growth factor receptor (Homo sapiens, UniProt P00533, L858R/T790M).
Experiment [2] relates to Epidermal growth factor receptor (Homo sapiens), P00533 [L858R,T790M]. The experiment in a line: Potency index, ratio of gefitinib IC50 to test compound IC50 for recombinant human EGFR T790M/L858R double mutant (695 to end residues).
Experiment [3] can be described thus: Antiproliferative activity against NHBE cells assessed as decrease in cell viability after 72 hrs by MTT assay. In kind it is ADME, cell-based. Conditions: Homo sapiens. (In general: Tetrazolium assays rely on reduction of a dye to a coloured formazan, in cell work by metabolically active cells.)
The next experiment deals with A-431. The experiment in a line: Antiproliferative activity against human A431 cells harboring wild type EGFR assessed as decrease in cell viability after 72 hrs by MTT assay. In kind it is ADME, cell-based. Conditions: A-431, 72 h.
The subject of the next experiment is A549. Description: Antiproliferative activity against human A549 cells harboring EGFR K-ras mutant assessed as decrease in cell viability after 72 hrs by MTT assay. Conditions: A549, 72 h. In kind it is functional, cell-based.
For experiment [4], the system named is NCI-H1975. Description: Antiproliferative activity against human NCI-H1975 cells harboring EGFR T790M/L858R double mutant assessed as decrease in cell viability after 72 hrs by MTT assay. In kind it is functional, cell-based. Conditions: NCI-H1975, 72 h.
Experiment [5] addresses Epidermal growth factor receptor (Homo sapiens, UniProt P00533). The class given is ADME.
Experiment [6] deals with NCI-H1975. Description: Induction of apoptosis in human NCI-H1975 cells harboring EGFR T790M/L858R double mutant assessed as necrotic cells at 1 uM after 72 hrs by annexin V/FITC staining-based flow cytometric method relative to control. The class given is functional. The method, boiled down: (§1)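 H1975 cells (ATCC), grown as monolayers at 37 °C in humidified 5% CO2, were incubated with compound at the indicated concentrations for 72 h. They were then stained with annexin V/FITC and analysed by flow cytometry. The data shown come from one representative experiment.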
On the technique in general: A flow cytometer gives signals particle by particle.

In experiment [7] the test system is NCI-H1975. The experiment in a line: Induction of apoptosis in human NCI-H1975 cells harboring EGFR T790M/L858R double mutant after 72 hrs by annexin V/FITC staining-based flow cytometric method. The class given is functional, cell-based. The method, boiled down: as §1
For experiment [8], the system named is NCI-H1975. Description: Induction of apoptosis in human NCI-H1975 cells harboring EGFR T790M/L858R double mutant assessed as late apoptotic cells at 4 uM after 72 hrs by annexin V/FITC staining-based flow cytometric method relative to control. In kind it is functional. The method, boiled down: as §1
The subject of experiment [9] is NCI-H1975. The experiment in a line: Induction of apoptosis in human NCI-H1975 cells harboring EGFR T790M/L858R double mutant assessed as early apoptotic cells at 1 uM after 72 hrs by annexin V/FITC staining-based flow cytometric method relative to control. The class given is functional. The method, boiled down: as §1
The test system of experiment [10] is NCI-H1975. The experiment in a line: Induction of apoptosis in human NCI-H1975 cells harboring EGFR T790M/L858R double mutant assessed as early apoptotic cells at 4 uM after 72 hrs by annexin V/FITC staining-based flow cytometric method relative to control. In kind it is functional. The method, boiled down: as §1
Experiment [11] deals with NCI-H1975. The experiment in a line: Induction of apoptosis in human NCI-H1975 cells harboring EGFR T790M/L858R double mutant assessed as viable cells at 4 uM after 72 hrs by annexin V/FITC staining-based flow cytometric method relative to control. The class given is functional. Conditions: NCI-H1975, 72 h, read-out: Activity. The method, boiled down:
as §1

Experiment [12] concerns NCI-H1975. Description: Induction of apoptosis in human NCI-H1975 cells harboring EGFR T790M/L858R double mutant assessed as necrotic cells at 8 uM after 72 hrs by annexin V/FITC staining-based flow cytometric method relative to control. The class given is functional. The method, boiled down: as §1
Experiment [13] relates to NCI-H1975. The experiment in a line: Induction of apoptosis in human NCI-H1975 cells harboring EGFR T790M/L858R double mutant assessed as viable cells at 1 uM after 72 hrs by annexin V/FITC staining-based flow cytometric method relative to control. Conditions: NCI-H1975, 72 h, read-out: Activity. The class given is functional. The method, boiled down:
as §1

The subject of experiment [14] is NCI-H1975. The experiment in a line: Induction of apoptosis in human NCI-H1975 cells harboring EGFR T790M/L858R double mutant assessed as early apoptotic cells at 8 uM after 72 hrs by annexin V/FITC staining-based flow cytometric method relative to control. The class given is functional. The method, boiled down:
as §1

Experiment [15] has as its system NCI-H1975. The experiment in a line: Induction of apoptosis in human NCI-H1975 cells harboring EGFR T790M/L858R double mutant assessed as late apoptotic cells at 1 uM after 72 hrs by annexin V/FITC staining-based flow cytometric method relative to control. The class given is functional. The method, boiled down: as §1
The subject of experiment [16] is NCI-H1975. The experiment in a line: Induction of apoptosis in human NCI-H1975 cells harboring EGFR T790M/L858R double mutant assessed as late apoptotic cells at 8 uM after 72 hrs by annexin V/FITC staining-based flow cytometric method relative to control. In kind it is functional. The method, boiled down: as §1
For experiment [17], the system named is NCI-H1975. The experiment in a line: Induction of apoptosis in human NCI-H1975 cells harboring EGFR T790M/L858R double mutant assessed as necrotic cells at 4 uM after 72 hrs by annexin V/FITC staining-based flow cytometric method relative to control. The class given is functional. The method, boiled down:
as §1

The subject of experiment [18] is NCI-H1975. The experiment in a line: Induction of apoptosis in human NCI-H1975 cells harboring EGFR T790M/L858R double mutant assessed as viable cells at 8 uM after 72 hrs by annexin V/FITC staining-based flow cytometric method relative to control. In kind it is functional. Conditions: NCI-H1975, 72 h, read-out: Activity. The method, boiled down: as §1

As a reminder, the IC50 is the concentration that gives 50% inhibition. Turning to `C=CC(=O)Nc1cccc(Oc2nc(Nc3ccc(/C=C/c4cc(C)cc(C)c4)cc3)ncc2Cl)c1`, the concentration for half-maximal inhibition (IC50) was determined as 11.7 µM in the experiment with HCC827; 0.0224 µM in experiment [1]; 6.07 µM in experiment [3]; 4.71 µM with A-431; 10.8 µM in the experiment with A549; 13.7 µM in the experiment with NCI-H1975 [4]. In experiment [5], the IC50 turned out to be 0.087 µM. The Ratio IC50 in experiment [2] lay in the range of 45 to 177.

Turning to `C=CC(=O)Nc1cccc(Nc2nc(Nc3ccc(/C=C/c4cc(C)cc(C)c4)cc3)ncc2Cl)c1`, the IC50 with HCC827 was determined as 4 µM; in [1] it was 0.0265 µM; in experiment [3] it was 17 µM; in the experiment on A-431 it was 5.56 µM; in the experiment with A549 it was 5.59 µM; with NCI-H1975 [4] it was 2.32 µM. This compound also yielded an IC50 in [5] of 0.607 µM. Further, the Ratio IC50 in experiment [2] was in the range of 45 to 177.

In the case of `C=CC(=O)Nc1cccc(Nc2nc(Nc3ccc(/C=C/c4cc(Cl)cc(Cl)c4)cc3)ncc2F)c1`, the IC50 stood at 10.8 µM in the experiment with HCC827; 0.0142 µM in experiment [1]; 5.42 µM in [3]; 1.29 µM with A-431; 7.01 µM in the experiment on A549; 6.98 µM in the experiment with NCI-H1975 [4]. Besides, in experiment [5], inhibition was half-maximal at 0.388 µM (IC50). The Ratio IC50 in experiment [2] fell in the range of 45 to 177.

For `C=CC(=O)Nc1cccc(Nc2nc(Nc3ccc(N4CCN(C(C)=O)CC4)cc3OC)ncc2C(F)(F)F)c1` [ROCILETINIB], the half-maximal inhibitory concentration (IC50) in the experiment on HCC827 was found to be 0.031 µM; in experiment [3], 23.8 µM; in the experiment with A-431 it was 1.79 µM; with A549 it was 3.24 µM; in the experiment with NCI-H1975 [4], 0.137 µM.

With `C=CC(=O)Nc1cccc(Nc2nc(Nc3ccc(/C=C/c4cc(OC)cc(OC)c4)cc3)ncc2Cl)c1`, the 50% inhibitory concentration (IC50) is 3.32 µM in the experiment on HCC827; 0.0157 µM in experiment [1]; 9.18 µM in [3]; 1.78 µM in the experiment with A-431; 6.84 µM with A549; 3.76 µM with NCI-H1975 [4]. In experiment [5], this compound yielded an IC50 of 0.216 µM. The Ratio IC50 in experiment [2] fell in the range of 45 to 177.

As to `C=CC(=O)Nc1cccc(Nc2nc(Nc3ccc(/C=C/c4ccc(C)cc4C)cc3)ncc2Cl)c1`, the IC50 in the experiment on HCC827 turned out to be 9.71 µM; in [1], 0.0068 µM; in [3] it was 15.8 µM; in the experiment on A-431, 3.16 µM; in the experiment on A549, 4.94 µM; in the experiment on NCI-H1975 [4] it was 4.39 µM. For the same compound, in [5], the 50% inhibitory concentration (IC50) stood at 0.996 µM. Also, the Ratio IC50 in experiment [2] was 45 to 177.

`C=CC(=O)Nc1cccc(Nc2nc(Nc3ccc(/C=C/c4cc(C)cc(C)c4)cc3)ncc2F)c1`: the Activity is 3.7% with NCI-H1975 [6]; “Dose-dependent effect” in the experiment with NCI-H1975 [7]; 25.8% in the experiment on NCI-H1975 [8]; 17.7% with NCI-H1975 [9]; 27.1% in the experiment with NCI-H1975 [10]; 13.2% in the experiment with NCI-H1975 [12]. The Activity in the experiment on NCI-H1975 [14] is 3.7%; in the experiment on NCI-H1975 [15], 22.7%; in the experiment on NCI-H1975 [16], 76.1%; with NCI-H1975 [17] it was 1.4%. Also, the IC50 in the experiment with HCC827 is 2.07 µM; in experiment [1], 0.011 µM; in experiment [3], 22.5 µM; in the experiment on A-431 it was 10.6 µM; with A549, 12.8 µM; in the experiment on NCI-H1975 [4] it was 2.91 µM. The concentration for half-maximal inhibition (IC50) in [5] was determined as 0.539 µM. Moreover, the Ratio IC50 in experiment [2] lay in the range of 45 to 177. Moreover, in the experiment with NCI-H1975 [11], the viability at 4 µM was found to be 45.7%. The viability at 1 µM in the experiment on NCI-H1975 [13] was determined as 55.9%. The viability at 8 µM in the experiment on NCI-H1975 [18] stood at 7%.

`C=CC(=O)Nc1cccc(Nc2nc(Nc3ccc(/C=C/c4ccc(C)cc4C)cc3)ncc2F)c1`: the 50% inhibitory concentration (IC50) in the experiment with HCC827 is greater than 20 µM; in experiment [1], 0.0081 µM; in [3] it was 10.4 µM; with A-431, 3.11 µM; in the experiment with A549, 1.32 µM; in the experiment with NCI-H1975 [4], 7.16 µM. In [5], the IC50 is 0.387 µM. For the same compound, the Ratio IC50 in experiment [2] was in the range of 45 to 177.

As to `C=CC(=O)Nc1cccc(Nc2nc(Nc3ccc(/C=C/c4cc(Cl)cc(Cl)c4)cc3)ncc2Cl)c1`, the half-maximal inhibitory concentration (IC50) in the experiment with HCC827 turned out to be 9.16 µM; in experiment [1], 0.0113 µM; in experiment [3] it was 35.2 µM; with A-431, 6.56 µM; in the experiment with A549, 15.8 µM; in the experiment on NCI-H1975 [4], 6.98 µM. In experiment [5], this compound returned an IC50 of 1.04 µM. The Ratio IC50 in experiment [2] was in the range of 45 to 177.
